Results published in ChEMBL document CHEMBL4689842, “EUbOPEN Chemogenomics Library wave 1” (2021).

Tested on: HEK-293T
Assay: Multiplex assay against HEK293T;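 on Population Tubulin-Different-Phenotype (%): share of the cells with healthy nuclei that show this phenotype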
Assay type: toxicity, cell-based
Details: human
Procedure, shortened: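 Values for tubulin, mitochondrial-mass and membrane-permeability phenotypes are per cents of cells with healthy nuclei. These cells were identified by CellPathfinder machine-learning gating of live cells that had been stained at seeding with Hoechst33342, BioTracker Green Microtubule Cytoskeleton Dye, MitoTracker Red and Annexin V Alexa Fluor 680 and imaged on a CQ1 microscope at 37°C and 5% CO2 after compound addition. The gating first set Hoechst high-intensity objects apart from normal cells, then split normal cells into healthy, pyknosed or fragmented nuclei, and pyknosed cells into mitotic or apoptotic.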

[1] = 12 h, 1 µM, compound concentration 1 uM, replicate 1
[2] = 12 h, 1 µM, compound concentration 1 uM, replicate 2
[3] = 12 h, 10 µM, compound concentration 10 uM, replicate 1
[4] = 12 h, 10 µM, compound concentration 10 uM, replicate 2
[5] = 24 h, 1 µM, compound concentration 1 uM, replicate 1
[6] = 24 h, 1 µM, compound concentration 1 uM, replicate 2
[7] = 24 h, 10 µM, compound concentration 10 uM, replicate 1
[8] = 24 h, 10 µM, compound concentration 10 uM, replicate 2
[9] = 48 h, 1 µM, compound concentration 1 uM, replicate 1
[10] = 48 h, 1 µM, compound concentration 1 uM, replicate 2
[11] = 48 h, 10 µM, compound concentration 10 uM, replicate 1
[12] = 48 h, 10 µM, compound concentration 10 uM, replicate 2

SMILES: S=C(NCCCc1c[nH]cn1)NCCCN(Cc1ccc(Cl)c(Cl)c1)c1ccc(Br)cn1
- Population Apoptotic (%) [1]: 47%
- Population Fragmented Nuclei (%) [1]: 8%
- Population Healthy Nuclei (%) [1]: 41%
- Population Hoechst High Intensity Objects (%) [1]: 11%
- Population Membrane Permeable-Phenotype (%) [1]: 4%
- Population Mitochondria Different-Phenotype (%) [1]: 83%
- Population Mitotic Cells (%) [1]: 52%
- Population Normal (%) [1]: 88%
- Population Pyknosed Nuclei (%) [1]: 49%
- Population Tubulin-Different-Phenotype (%) [1]: 67%
- Total Cell Count [1]: 310
- Population Apoptotic (%) [2]: 19%
- Population Fragmented Nuclei (%) [2]: 5%
- Population Healthy Nuclei (%) [2]: 44%
- Population Hoechst High Intensity Objects (%) [2]: 3%
- Population Membrane Permeable-Phenotype (%) [2]: 22%
- Population Mitochondria Different-Phenotype (%) [2]: 29%
- Population Mitotic Cells (%) [2]: 80%
- Population Normal (%) [2]: 96%
- Population Pyknosed Nuclei (%) [2]: 50%
- Population Tubulin-Different-Phenotype (%) [2]: 54%
- Total Cell Count [2]: 240
- Population Apoptotic (%) [3]: 88%
- Population Fragmented Nuclei (%) [3]: 6%
- Population Healthy Nuclei (%) [3]: 2%
- Population Hoechst High Intensity Objects (%) [3]: 13%
- Population Membrane Permeable-Phenotype (%) [3]: 22%
- Population Mitochondria Different-Phenotype (%) [3]: 66%
- Population Mitotic Cells (%) [3]: 11%
- Population Normal (%) [3]: 86%
- Population Tubulin-Different-Phenotype (%) [3]: 77%
- Total Cell Count [3]: 356
- Population Apoptotic (%) [4]: 84%
- Population Fragmented Nuclei (%) [4]: 5%
- Population Healthy Nuclei (%) [4]: 3%
- Population Hoechst High Intensity Objects (%) [4]: 6%
- Population Membrane Permeable-Phenotype (%) [4]: 37%
- Population Mitochondria Different-Phenotype (%) [4]: 50%
- Population Mitotic Cells (%) [4]: 15%
- Population Normal (%) [4]: 93%
- Population Pyknosed Nuclei (%) [4]: 90%
- Population Tubulin-Different-Phenotype (%) [4]: 100%
- Total Cell Count [4]: 220
- Population Apoptotic (%) [5]: 61%
- Population Fragmented Nuclei (%) [5]: 13%
- Population Healthy Nuclei (%) [5]: 31%
- Population Hoechst High Intensity Objects (%) [5]: 15%
- Population Membrane Permeable-Phenotype (%) [5]: 8%
- Population Mitochondria Different-Phenotype (%) [5]: 73%
- Population Mitotic Cells (%) [5]: 38%
- Population Normal (%) [5]: 84%
- Population Tubulin-Different-Phenotype (%) [5]: 73%
- Total Cell Count [5]: 308
- Population Apoptotic (%) [6]: 20%
- Population Fragmented Nuclei (%) [6]: 4%
- Population Healthy Nuclei (%) [6]: 40%
- Population Hoechst High Intensity Objects (%) [6]: 6%
- Population Membrane Permeable-Phenotype (%) [6]: 28%
- Population Mitochondria Different-Phenotype (%) [6]: 17%
- Population Mitotic Cells (%) [6]: 79%
- Population Normal (%) [6]: 93%
- Population Pyknosed Nuclei (%) [6]: 54%
- Population Tubulin-Different-Phenotype (%) [6]: 52%
- Total Cell Count [6]: 239
- Population Apoptotic (%) [7]: 82%
- Population Fragmented Nuclei (%) [7]: 8%
- Population Healthy Nuclei (%) [7]: 2%
- Population Hoechst High Intensity Objects (%) [7]: 14%
- Population Mitochondria Different-Phenotype (%) [7]: 85%
- Population Mitotic Cells (%) [7]: 17%
- Population Normal (%) [7]: 85%
- Population Pyknosed Nuclei (%) [7]: 89%
- Total Cell Count [7]: 366
- Population Apoptotic (%) [8]: 81%
- Population Fragmented Nuclei (%) [8]: 7%
- Population Healthy Nuclei (%) [8]: 4%
- Population Hoechst High Intensity Objects (%) [8]: 12%
- Population Membrane Permeable-Phenotype (%) [8]: 0%
- Population Mitochondria Different-Phenotype (%) [8]: 22%
- Population Mitotic Cells (%) [8]: 18%
- Population Normal (%) [8]: 87%
- Population Pyknosed Nuclei (%) [8]: 87%
- Population Tubulin-Different-Phenotype (%) [8]: 100%
- Total Cell Count [8]: 231
- Population Apoptotic (%) [9]: 49%
- Population Fragmented Nuclei (%) [9]: 19%
- Population Healthy Nuclei (%) [9]: 4%
- Population Hoechst High Intensity Objects (%) [9]: 23%
- Population Membrane Permeable-Phenotype (%) [9]: 41%
- Population Mitochondria Different-Phenotype (%) [9]: 50%
- Population Mitotic Cells (%) [9]: 50%
- Population Normal (%) [9]: 76%
- Population Pyknosed Nuclei (%) [9]: 75%
- Population Tubulin-Different-Phenotype (%) [9]: 83%
- Total Cell Count [9]: 320
- Population Apoptotic (%) [10]: 35%
- Population Fragmented Nuclei (%) [10]: 5%
- Population Healthy Nuclei (%) [10]: 26%
- Population Hoechst High Intensity Objects (%) [10]: 13%
- Population Membrane Permeable-Phenotype (%) [10]: 33%
- Population Mitochondria Different-Phenotype (%) [10]: 20%
- Population Mitotic Cells (%) [10]: 64%
- Population Normal (%) [10]: 86%
- Population Pyknosed Nuclei (%) [10]: 67%
- Population Tubulin-Different-Phenotype (%) [10]: 53%
- Total Cell Count [10]: 234
- Population Apoptotic (%) [11]: 71%
- Population Fragmented Nuclei (%) [11]: 11%
- Population Healthy Nuclei (%) [11]: 0%
- Population Hoechst High Intensity Objects (%) [11]: 17%
- Population Membrane Permeable-Phenotype (%) [11]: 0%
- Population Mitochondria Different-Phenotype (%) [11]: 100%
- Population Mitotic Cells (%) [11]: 28%
- Population Normal (%) [11]: 82%
- Population Pyknosed Nuclei (%) [11]: 87%
- Total Cell Count [11]: 369
- Population Apoptotic (%) [12]: 87%
- Population Fragmented Nuclei (%) [12]: 15%
- Population Healthy Nuclei (%) [12]: 9%
- Population Hoechst High Intensity Objects (%) [12]: 9%
- Population Membrane Permeable-Phenotype (%) [12]: 5%
- Population Mitochondria Different-Phenotype (%) [12]: 75%
- Population Mitotic Cells (%) [12]: 12%
- Population Normal (%) [12]: 90%
- Population Pyknosed Nuclei (%) [12]: 74%
- Population Tubulin-Different-Phenotype (%) [12]: 100%
- Total Cell Count [12]: 230
